Assay results: ChEMBL document CHEMBL1136016, “Synthesis, biological activity, and molecular modeling investigation of new pyrazolo[4,3-e]-1,2,4-triazolo[1,5-c]pyrimidine derivatives as human A(3) adenosine receptor antagonists” (J Med Chem, 2002)
Values belong to the compound of their own block, whether it stands above or below them.

Experiments:
[1] = target: Adenosine receptors; A2b & A3 (Homo sapiens) (UniProt P29275+P0DMS8); test: Selectivity ratio (h2B/hA3); format: protein assay
[2] = target: T1, Adenosine receptor A2a (Homo sapiens, UniProt P29274); test: Displacement of [3H]SCH-58261 from human Adenosine A2A receptor expressed in HEK293 cells; range 255-366; format: cell-based
T1 sequence (P29274 whole entry): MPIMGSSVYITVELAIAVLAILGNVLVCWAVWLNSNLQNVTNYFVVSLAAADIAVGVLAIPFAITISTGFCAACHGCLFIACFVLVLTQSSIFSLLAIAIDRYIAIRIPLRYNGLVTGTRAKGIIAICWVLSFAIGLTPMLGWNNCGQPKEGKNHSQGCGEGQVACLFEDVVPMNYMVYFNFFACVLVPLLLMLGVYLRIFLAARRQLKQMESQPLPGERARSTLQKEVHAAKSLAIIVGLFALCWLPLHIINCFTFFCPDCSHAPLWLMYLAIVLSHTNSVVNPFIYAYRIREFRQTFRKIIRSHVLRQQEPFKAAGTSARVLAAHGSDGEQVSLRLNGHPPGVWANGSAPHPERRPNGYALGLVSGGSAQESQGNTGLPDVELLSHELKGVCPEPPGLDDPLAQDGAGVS

[3] = target: Adenosine receptors; A1 & A3 (Homo sapiens) (UniProt P30542+P0DMS8); test: Selectivity ratio (hA1/hA3); format: protein assay
[4] = target: T2, Adenosine receptor A3 (Homo sapiens, UniProt P0DMS8); test: Displacement of [3H]MRE3008-F20 from human Adenosine A3 receptor expressed in HEK cells; range 0.65-1.58; format: cell-based, HEK293
T2 sequence (P0DMS8 whole entry): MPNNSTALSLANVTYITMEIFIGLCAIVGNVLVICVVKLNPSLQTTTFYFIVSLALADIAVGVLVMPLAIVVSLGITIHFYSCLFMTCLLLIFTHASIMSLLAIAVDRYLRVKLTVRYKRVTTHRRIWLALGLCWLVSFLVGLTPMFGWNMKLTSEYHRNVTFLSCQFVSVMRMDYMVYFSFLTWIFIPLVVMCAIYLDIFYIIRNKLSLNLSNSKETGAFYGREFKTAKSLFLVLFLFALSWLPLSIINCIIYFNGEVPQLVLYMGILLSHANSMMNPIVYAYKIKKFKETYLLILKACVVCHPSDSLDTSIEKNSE

[5] = target: T3, Adenosine receptor A2b (Homo sapiens, UniProt P29275); test: Displacement of [3H]-DPCPX from human Adenosine A2B receptor expressed in HEK293 cells; range 118-173; format: cell-based
T3 sequence (P29275 whole entry): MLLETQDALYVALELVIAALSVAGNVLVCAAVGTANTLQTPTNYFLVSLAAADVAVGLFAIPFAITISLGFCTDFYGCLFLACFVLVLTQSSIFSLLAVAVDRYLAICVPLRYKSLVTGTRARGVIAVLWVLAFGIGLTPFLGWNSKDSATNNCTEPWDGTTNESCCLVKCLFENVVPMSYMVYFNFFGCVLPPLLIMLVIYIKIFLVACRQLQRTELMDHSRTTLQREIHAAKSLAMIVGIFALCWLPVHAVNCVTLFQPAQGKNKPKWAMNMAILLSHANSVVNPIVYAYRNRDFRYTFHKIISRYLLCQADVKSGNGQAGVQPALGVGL
In short: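 HEK-293 membranes expressing the human receptor were incubated 60 min at 25 °C. Six to eight test concentrations were used. Nonspecific binding was set with NECA. n = 3-6.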

[6] = target: T2, Adenosine receptor A3; test: Displacement of [3H]MRE3008-F20 from human Adenosine A3 receptor expressed in HEK cells; range 0.23-0.40; format: cell-based, HEK293
[7] = target: T1, Adenosine receptor A2a; test: Displacement of [3H]SCH-58,261 from human Adenosine A2A receptor expressed in HEK293 cells; range 122-187; format: cell-based
[8] = target: T4, Adenosine receptor A1 (Homo sapiens, UniProt P30542); test: Displacement of [3H]DPCPX from human Adenosine A1 receptor expressed in CHO cells; range […]; format: cell-based
T4 sequence (P30542 whole entry): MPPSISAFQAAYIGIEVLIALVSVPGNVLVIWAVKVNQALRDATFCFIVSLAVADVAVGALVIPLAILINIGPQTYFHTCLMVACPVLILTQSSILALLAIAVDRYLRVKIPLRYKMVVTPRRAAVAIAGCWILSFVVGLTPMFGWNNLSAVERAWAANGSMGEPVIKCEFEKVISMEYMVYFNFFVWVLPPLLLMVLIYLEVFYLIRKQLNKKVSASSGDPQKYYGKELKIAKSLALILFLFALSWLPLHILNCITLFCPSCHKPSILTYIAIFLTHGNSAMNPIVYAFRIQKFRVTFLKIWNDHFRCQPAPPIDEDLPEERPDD
In short: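 Competition binding on membranes of CHO cells stably expressing human A1 receptor, resuspended in 50 mM Tris HCl pH 7.4. Incubation 120 min at 25 °C with 1 nM [3H]DPCPX, 50 µg protein per assay and at least six to eight test concentrations. CHA defined nonspecific binding. Bound ligand separated on glass-fibre filters and counted; n = 3-6.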

[9] = target: T3, Adenosine receptor A2b; test: Displacement of [3H]DPCPX from human Adenosine A2B receptor expressed in HEK293 cells; range 67-141; format: cell-based
In short: (§1)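 Competition binding on membranes of HEK-293 cells carrying recombinant human A2B receptor. Incubation 60 min at 25 °C in 50 mM Tris HCl pH 7.4 with 10 mM MgCl2, 1 mM EDTA, 0.1 mM benzamidine and 2 IU/mL adenosine deaminase. Radioligand 40 nM [3H]DPCPX, at least six to eight test concentrations. NECA defined nonspecific binding. Bound ligand separated on glass-fibre filters and counted; n = 3-6.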

[10] = target: T3, Adenosine receptor A2b; test: Displacement of [3H]DPCPX from human Adenosine A2B receptor expressed in HEK293 cells; range 57-105; format: cell-based
In short: (§2)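 Membranes from HEK-293 cells with human recombinant A2B receptor. Incubation 60 min at 25 °C in 50 mM Tris HCl, 10 mM MgCl2, 1 mM EDTA, 0.1 mM benzamidine, pH 7.4, with 2 IU/mL adenosine deaminase and 40 nM [3H]DPCPX. At least six to eight test concentrations. Nonspecific binding defined with NECA. n = 3-6.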

[11] = target: T1, Adenosine receptor A2a; test: Displacement of [3H]SCH-58261 from human Adenosine A2A receptor expressed in HEK293 cells; range 332-426; format: cell-based
[12] = target: T2, Adenosine receptor A3; test: biochemical
[13] = target: T4, Adenosine receptor A1; test: Displacement of [3H]DPCPX from human Adenosine A1 receptor expressed in CHO cells; range 314-536; format: cell-based
[14] = target: T4, Adenosine receptor A1; test: Displacement of [3H]DPCPX from human Adenosine A1 receptor expressed in CHO cells; range 248-276; format: cell-based
[15] = target: T3, Adenosine receptor A2b; test: Displacement of [3H]DPCPX from human Adenosine A2B receptor expressed in HEK293 cells; range 118-146; format: cell-based; in short: as §1
[16] = target: T2, Adenosine receptor A3; test: Displacement of [3H]MRE3008-F20 from human Adenosine A3 receptor expressed in HEK cells; range 0.11-0.18; format: cell-based, HEK293
[17] = target: T1, Adenosine receptor A2a; test: Displacement of [3H]SCH-58261 from human Adenosine A2A receptor expressed in HEK293 cells; range 23-40; format: cell-based
[18] = target: T3, Adenosine receptor A2b; test: Displacement of [3H]DPCPX from human Adenosine A2B receptor expressed in HEK293 cells; range 261-336; format: cell-based; in short: as §2
[19] = target: T1, Adenosine receptor A2a; test: Displacement of [3H]SCH-58261 from human Adenosine A2A receptor expressed in HEK293 cells; range 30-54; format: cell-based
[20] = target: T4, Adenosine receptor A1; test: Displacement of [3H]DPCPX from human Adenosine A1 receptor expressed in CHO cells; range 389-640; format: cell-based
In short: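 Human recombinant A1 receptor in CHO cell membranes, resuspended in 50 mM Tris HCl pH 7.4. Displacement run 120 min at 25 °C with 1 nM [3H]DPCPX, 50 µg protein per assay, and at least six to eight test concentrations. Nonspecific binding defined with CHA. Bound and free separated on glass-fiber filters; filter radioactivity counted. n = 3-6.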

[21] = target: T2, Adenosine receptor A3; test: Displacement of [3H]MRE3008-F20 from human Adenosine A3 receptor expressed in HEK cells; range 0.29-0.47; format: cell-based, HEK293

SMILES: CCCn1cc2c(nc(NC(=O)Cc3ccccc3)n3nc(-c4ccco4)nc23)n1
- Ratio [1]: 142
- Ki [2]: 306 nM
- Ratio [3]: 348
- Ki [4]: 1.01 nM
- Ki [5]: 143 nM

SMILES: CCn1cc2c(nc(NC(=O)Nc3ccccc3Cl)n3nc(-c4ccco4)nc23)n1
- Ratio [1]: 323
- Ki [6]: 0.3 nM
- Ki [7]: 150 nM
- Ki [8]: 348 nM
- Ki [9]: 97 nM
- Ratio [3]: 1160

SMILES: CCCCn1cc2c(nc(NC(=O)Nc3ccc4c(c3)OCO4)n3nc(-c4ccco4)nc23)n1
- Ratio [1]: 156
- Ki [10]: 78 nM
- Ki [11]: 376 nM
- Ki [12]: 0.5 nM
- Ratio [3]: 820
- Ki [13]: 410 nM

More lines, now with the values ahead:

- Ratio [1]: 943
- Ki [14]: 262 nM
- Ki [15]: 132 nM
- Ratio [3]: 1870
- Ki [16]: 0.14 nM
- Ki [17]: 30 nM
SMILES: CCn1cc2c(nc(NC(=O)Nc3ccc(C)cc3)n3nc(-c4ccco4)nc23)n1

- Ratio [1]: 800
- Ki [18]: 296 nM
- Ki [19]: 40 nM
- Ki [20]: 500 nM
- Ratio [3]: 1350
- Ki [21]: 0.37 nM
SMILES: CCn1cc2c(nc(NC(=O)Nc3ccc(Br)cc3)n3nc(-c4ccco4)nc23)n1
